Measurements as given in ChEMBL document CHEMBL1949592, “Synthesis and antiviral activity of 2'-deoxy-2'-fluoro-2'-C-methyl-7-deazapurine nucleosides, their phosphoramidate prodrugs and 5'-triphosphates” (Bioorg Med Chem Lett, 2011).

Key:
Hepatitis C virus = assay: Antiviral activity against Hepatitis C virus infected in human HuH7 cells assessed as decrease in viral RNA level after 96 hrs by RT-PCR; format: functional, organism-based, Hepacivirus hominis; settings: Huh-7, 96 h
[1] = test system: Human immunodeficiency virus 1; assay: Antiviral activity against HIV1 LAV1 infected in PHA-stimulated human PBMC assessed as reduction in RT activity after 6 days by micromethod-based beta scintillation counting; format: functional, organism-based; settings: Human immunodeficiency virus 1, LAV1, 144 h
Vero = assay: Cytotoxicity against african green monkey Vero cells after 3 days by hemocytometer analysis; format: cell-based; settings: Chlorocebus sabaeus, 72 h
Huh-7 = assay: Cytotoxicity against human HuH7 cells assessed as reduction of 50% rRNA level after 96 hrs; format: cell-based; settings: huh-7, 96 h
Method in brief: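 Huh-7 cells carrying the HCV replicon were exposed to compound for 96 h. Toxicity was read as a fall in cellular rRNA.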

CCRF-CEM = assay: Cytotoxicity against human CEM cells after 6 days by trypan blue exclusion method; format: cell-based; settings: 144 h
PBMC = assay: Cytotoxicity against human PBMC after 6 days by trypan blue exclusion method; format: cell-based; settings: 144 h

Row | Compound | EC50 (Hepatitis C virus) [µM] | EC90 (Hepatitis C virus) [µM] | EC50 [1] [µM] | EC90 [1] [µM] | IC50 (Vero) [µM] | CC50 (Huh-7) [µM] | IC50 (CCRF-CEM) [µM] | IC50 (PBMC) [µM]
1 | CNc1ncnc2c1c(F)cn2[C@@H]1O[C@H](CO)[C@@H](O)[C@@]1(C)F | > 10 | > 10 | > 100 | > 100 | > 100 | > 10 | > 100 | > 100
2 | CCOC(=O)[C@H](C)NP(=O)(OC[C@H]1O[C@@H](n2cc(I)c3c(N)nc(N)nc32)[C@](C)(F)[C@@H]1O)Oc1ccccc1 (some centres not stated) | > 10 | > 10 | 26.7 | > 100 | 65.1 | > 10 | > 100 | 67.4
3 | CCOC(=O)[C@H](C)NP(=O)(OC[C@H]1O[C@@H](n2cc(I)c3c(N)ncnc32)[C@](C)(F)[C@@H]1O)Oc1ccccc1 (some centres not stated) | > 10 | > 10 | 58.1 | > 100 | 17.8 | > 10 | 13.5 | 17.4
4 | Cc1cn([C@H]2C[C@H](N=[N+]=[N-])[C@@H](CO)O2)c(=O)[nH]c1=O [ZIDOVUDINE] | > 10 | > 10 | 0.0033 | 0.028 | – | > 10 | – | > 100
5 | C[C@@]1(F)[C@H](O)[C@@H](CO)O[C@H]1n1cc(F)c2c(N)ncnc21 | > 10 | > 10 | > 100 | > 100 | > 100 | – | > 100 | > 100
6 | CCc1cn([C@H]2O[C@H](CO)[C@@H](O)[C@@]2(C)F)c2ncnc(N)c12 | > 10 | > 10 | 95.5 | – | > 100 | > 10 | > 100 | > 100
7 | C[C@@]1(F)[C@H](O)[C@@H](CO)O[C@@H]1n1cc(Cl)c2c(N)ncnc21 | < 10 | – | > 100 | > 100 | > 100 | – | 96 | > 100
8 | C[C@@]1(F)[C@H](O)[C@@H](CO)O[C@@H]1n1cc(F)c2c(N)ncnc21 | > 10 | – | > 100 | – | > 100 | > 10 | 8.1 | > 100
9 | C[C@@]1(F)[C@H](O)[C@@H](CO)O[C@H]1n1cc(I)c2c(N)nc(N)nc21 | > 10 | > 10 | 99.5 | – | 62.8 | > 10 | 85.4 | 72.9
10 | C[C@@]1(O)[C@H](O)[C@@H](CO)O[C@H]1n1ccc(N)nc1=O | 2.8 | 9.6 | 47.5 | 100 | > 100 | > 10 | 54.4 | 47.4
11 | COc1ncnc2c1ccn2[C@H]1O[C@H](CO)[C@@H](O)[C@@]1(C)F | > 10 | – | ≥ 100 | ≥ 100 | > 100 | > 10 | > 100 | > 100
12 | C[C@@]1(F)[C@H](O)[C@@H](CO)O[C@@H]1n1ccc2c(N)nc(N)nc21 | > 10 | – | > 100 | > 100 | > 100 | – | > 100 | > 100
13 | C[C@@]1(F)[C@H](O)[C@@H](CO)O[C@@H]1n1cc(Br)c2c(N)ncnc21 | < 10 | – | ≥ 100 | – | 71.1 | > 10 | 76 | 89.1
14 | C#Cc1cn([C@H]2O[C@H](CO)[C@@H](O)[C@@]2(C)F)c2ncnc(N)c12 | < 10 | > 10 | 95.2 | – | > 100 | > 10 | > 100 | > 100
15 | C#Cc1cn([C@@H]2O[C@H](CO)[C@@H](O)[C@@]2(C)F)c2ncnc(N)c12 | < 10 | – | 59.1 | > 100 | > 100 | – | > 100 | 94.1
16 | C[C@@]1(F)[C@H](O)[C@@H](CO)O[C@H]1n1cc(Br)c2c(N)ncnc21 | < 10 | > 10 | > 100 | > 100 | 53.1 | < 10 | 50.5 | 74.2
17 | C#Cc1cn([C@@H]2O[C@H](CO)[C@@H](O)[C@@]2(C)F)c2nc(N)nc(N)c12 | > 10 | – | 84.4 | > 100 | > 100 | – | > 100 | > 100
18 | COC(=O)/C=C/c1cn([C@@H]2O[C@H](CO)[C@@H](O)[C@@]2(C)F)c2ncnc(N)c12 | > 10 | > 10 | > 100 | > 100 | > 100 | – | > 100 | > 100
19 | C[C@@]1(F)[C@H](O)[C@@H](CO)O[C@H]1n1cc(Cl)c2c(N)ncnc21 | < 10 | > 10 | 82.4 | – | > 100 | > 10 | > 100 | 18.5
20 | C[C@@]1(F)[C@H](O)[C@@H](CO)O[C@@H]1n1ccc2c(N)ncnc21 | > 10 | – | > 100 | – | > 100 | – | > 100 | > 100
21 | CCOC(=O)[C@H](C)NP(=O)(OC[C@H]1O[C@@H](n2cc(F)c3c(N)ncnc32)[C@](C)(F)[C@@H]1O)Oc1ccccc1 (some centres not stated) | > 10 | > 10 | 39.4 | 98.8 | > 100 | > 10 | > 100 | > 100
22 | COc1ncnc2c1ccn2[C@@H]1O[C@H](CO)[C@@H](O)[C@@]1(C)F | > 10 | > 10 | 24.8 | 85.6 | > 100 | – | > 100 | > 100
23 | C=Cc1cn([C@@H]2O[C@H](CO)[C@@H](O)[C@@]2(C)F)c2ncnc(N)c12 | 1.8 | 7.6 | 14.7 | 44.8 | 10.1 | 4.5 | 3.5 | 4.8
24 | C[C@@]1(F)[C@H](O)[C@@H](CO)O[C@H]1n1ccc2c(N)ncnc21 | > 10 | > 10 | > 100 | > 100 | > 100 | > 10 | > 100 | > 100
25 | CCc1cn([C@@H]2O[C@H](CO)[C@@H](O)[C@@]2(C)F)c2ncnc(N)c12 | < 10 | – | 19 | > 100 | > 100 | – | > 100 | 20.7
26 | C[C@@]1(F)[C@H](O)[C@@H](CO)O[C@@H]1n1cc(I)c2c(N)nc(N)nc21 | > 10 | – | > 100 | > 100 | > 100 | – | > 100 | > 100
27 | CNc1ncnc2c1c(F)cn2[C@H]1O[C@H](CO)[C@@H](O)[C@@]1(C)F | > 10 | – | > 100 | – | > 100 | – | > 100 | > 100
28 | C=Cc1cn([C@H]2O[C@H](CO)[C@@H](O)[C@@]2(C)F)c2ncnc(N)c12 | 5.6 | 18.4 | 35.5 | 65.2 | 14.6 | 8.3 | 16 | 21
